Test results published in ChEMBL document CHEMBL3286230, “Tetra- and pentacyclic triterpene acids from the ancient anti-inflammatory remedy frankincense as inhibitors of microsomal prostaglandin E(2) synthase-1” (J Nat Prod, 2014).

Legend:
Prostaglandin E synthase = biological target: T1, Prostaglandin E synthase (Homo sapiens, UniProt O14684); test: Inhibition of microsomal PGES1 isolated from IL-1beta-stimulated human A549 cells preincubated for 15 mins followed by substrate addition measured after 1 min by RP-HPLC analysis; format: cell-free
T1 sequence (O14684 whole entry): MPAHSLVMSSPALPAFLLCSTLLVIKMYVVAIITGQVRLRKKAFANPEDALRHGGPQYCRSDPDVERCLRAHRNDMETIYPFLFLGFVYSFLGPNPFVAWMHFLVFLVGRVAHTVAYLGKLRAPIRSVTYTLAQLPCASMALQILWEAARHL
Procedure, shortened: (§1)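 Enzyme source: microsomes from A549 cells, cultured 16 h at 37 °C and 5% CO2, then given fresh medium and induced with IL-1β (1 ng/mL) for 72 h. Microsomes were prepared by sonication and centrifugation at 174000g. Membranes in 0.1 M potassium phosphate pH 7.4 with 2.5 mM GSH were preincubated with compound or DMSO vehicle for 15 min at 4 °C. PGH2 (20 μM final) was added and the reaction ran 1 min at 4 °C. It was stopped with FeCl2/citric acid containing 11β-PGE2 as internal standard. PGE2 was measured by SPE and RP-HPLC; n = 3–4, mean + SEM.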

[1] = biological target: T2, Prostaglandin G/H synthase 2 (Homo sapiens, UniProt P35354); test: Inhibition of human recombinant COX-2 using arachidonic acid as substrate preincubated for 5 mins followed by substrate addition measured after 5 mins by HPLC analysis
T2 sequence (P35354 whole entry): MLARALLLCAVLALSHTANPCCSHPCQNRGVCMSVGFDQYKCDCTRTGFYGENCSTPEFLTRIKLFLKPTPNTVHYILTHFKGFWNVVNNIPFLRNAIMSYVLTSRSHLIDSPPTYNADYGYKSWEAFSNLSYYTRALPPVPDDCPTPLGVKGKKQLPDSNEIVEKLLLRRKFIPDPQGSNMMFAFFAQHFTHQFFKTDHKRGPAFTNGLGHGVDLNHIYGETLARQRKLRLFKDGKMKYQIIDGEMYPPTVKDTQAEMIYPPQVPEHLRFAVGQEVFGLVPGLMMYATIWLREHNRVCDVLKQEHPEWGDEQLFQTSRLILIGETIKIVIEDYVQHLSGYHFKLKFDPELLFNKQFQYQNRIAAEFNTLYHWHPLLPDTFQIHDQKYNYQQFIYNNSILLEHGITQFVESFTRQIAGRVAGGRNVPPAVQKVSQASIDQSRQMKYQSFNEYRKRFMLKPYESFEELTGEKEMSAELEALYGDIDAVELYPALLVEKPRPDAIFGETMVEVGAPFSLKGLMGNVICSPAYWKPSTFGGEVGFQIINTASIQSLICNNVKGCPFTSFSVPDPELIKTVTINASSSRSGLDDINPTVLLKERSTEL

[2] = biological target: T3, Prostaglandin G/H synthase 1 (Ovis aries) (UniProt P05979); test: Inhibition of ovine COX-1 using arachidonic acid as substrate assessed as residual activity at 10 uM preincubated for 5 mins followed by substrate addition measured after 5 mins by HPLC analysis relative to control
T3 sequence (whole entry): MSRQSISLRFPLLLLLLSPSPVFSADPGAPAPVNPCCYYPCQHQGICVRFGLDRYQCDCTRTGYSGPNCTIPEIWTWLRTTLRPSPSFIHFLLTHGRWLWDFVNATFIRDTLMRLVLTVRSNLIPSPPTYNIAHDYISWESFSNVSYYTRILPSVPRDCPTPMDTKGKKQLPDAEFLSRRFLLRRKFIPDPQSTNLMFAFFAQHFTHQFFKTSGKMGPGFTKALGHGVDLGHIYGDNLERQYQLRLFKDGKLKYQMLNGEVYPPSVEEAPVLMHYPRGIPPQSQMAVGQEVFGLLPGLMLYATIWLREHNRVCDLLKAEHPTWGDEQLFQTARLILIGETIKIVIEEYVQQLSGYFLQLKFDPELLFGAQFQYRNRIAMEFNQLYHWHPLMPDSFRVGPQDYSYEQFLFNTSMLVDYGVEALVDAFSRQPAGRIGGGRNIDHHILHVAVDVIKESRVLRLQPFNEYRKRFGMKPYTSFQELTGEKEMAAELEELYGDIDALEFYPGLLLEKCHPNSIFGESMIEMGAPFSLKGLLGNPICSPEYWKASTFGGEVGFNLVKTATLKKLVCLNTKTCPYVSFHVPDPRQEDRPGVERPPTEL

[3] = biological target: T4, Prostaglandin E synthase (Homo sapiens) (UniProt O14684); test: Inhibition of microsomal PGES1 isolated from IL-1beta-stimulated human A549 cells assessed as residual activity at 10 uM preincubated for 15 mins followed by substrate addition measured after 1 min by RP-HPLC analysis relative to control; format: cell-free; procedure, shortened: as §1
T4 sequence (whole entry): T1 sequence (O14684 whole entry)

[4] = biological target: T5, Prostaglandin G/H synthase 1 (Ovis aries, UniProt P05979); test: Inhibition of ovine COX-1 using arachidonic acid as substrate preincubated for 5 mins followed by substrate addition measured after 5 mins by HPLC analysis
T5 sequence (P05979 whole entry): T3 sequence (whole entry)

[5] = Cytotoxicity against human IMR32 cells after 48 hrs by MTT assay; format: functional, cell-based; conditions: IMR-32, 48 h
SK-N-SH = test: Cytotoxicity against human SK-N-SH cells after 48 hrs by MTT assay; format: functional, cell-based
[6] = Cytotoxicity against human NB39 cells after 48 hrs by MTT assay; format: functional, cell-based; conditions: NB39, 48 h
[7] = biological target: T5, Prostaglandin G/H synthase 1; test: Inhibition of ovine COX-1 using arachidonic acid as substrate assessed as PGE2 formation after 2 mins by LC-MS/MS analysis
[8] = biological target: T2, Prostaglandin G/H synthase 2; test: Inhibition of human COX-2 using arachidonic acid as substrate assessed as PGE2 formation after 2 mins by LC-MS/MS analysis

Row | IC50 [7] [µM] | IC50 [8] [µM] | Structure (SMILES) | IC50 (Prostaglandin E synthase) [nM] | IC50 [1] [µM] | Activity [2] [%] | Activity [3] [%] | IC50 [4] [µM] | IC50 [5] [µM] | IC50 (SK-N-SH) [µM] | IC50 [6] [µM]
1 | – | – | CC(C)=CCC[C@H](C(=O)O)[C@@H]1CC[C@]2(C)C3=CC[C@H]4C(C)(C)[C@H](O)CC[C@]4(C)[C@H]3CC[C@@]12C | 3000 | > 10 | 69.6 | 29.6 | > 10 | – | – | –
2 | – | – | C=C(C)[C@@H]1CC[C@]2(CO)CC[C@]3(C)[C@H](CC[C@@H]4[C@@]5(C)CC[C@H](OC(C)=O)[C@](C)(C(=O)O)[C@@H]5CC[C@]43C)[C@@H]12 | 900 | > 10 | 90.7 | 31.1 | > 10 | – | – | –
3 | – | – | CC(=O)O[C@@H]1CC[C@]2(C)C3=C(CC[C@H]2C1(C)C)[C@@]1(C)CC[C@@H]([C@H](CCC=C(C)C)C(=O)O)[C@]1(C)CC3 | 400 | > 10 | 63.2 | 36.8 | > 10 | – | – | –
4 | – | – | C=C(C)[C@@H]1CC[C@]2(C)CC[C@]3(C)[C@H](CC[C@@H]4[C@@]5(C)CC[C@H](O)[C@](C)(C(=O)O)[C@@H]5CC[C@]43C)[C@@H]12 | 8500 | – | – | 43.1 | – | 4.1 | 4.1 | 4.1
5 | – | – | CC(C)[C@@H]1CC[C@]2(C)[C@H](CC=C3[C@@H]4CC(C)(C)CC[C@]4(C)CC[C@]32C)[C@@]1(C)CCC(=O)O | > 10000 | – | – | 74.1 | – | – | – | –
6 | – | – | CC(C)=CCC[C@H](C(=O)O)[C@H]1CC[C@]2(C)C3=C(CC[C@@]12C)[C@@]1(C)CCC(=O)C(C)(C)[C@H]1CC3 [BETA-ELEMONIC ACID] | 900 | > 10 | 81.1 | 16.7 | > 10 | – | – | –
7 | > 10 | > 10 | C=C(C)[C@@H]1CC[C@]2(C)[C@H](CC=C3[C@@H]4[C@@H](C)[C@H](C)CC[C@]4(C)CC[C@]32C)[C@@]1(C)CCC(=O)O | > 10000 | – | – | 83.9 | – | – | – | –
8 | – | – | C=C(C)[C@@H]1CC[C@]2(C)CC[C@]3(C)[C@H](CC[C@@H]4[C@@]5(C)CC[C@H](OC(C)=O)[C@](C)(C(=O)O)[C@@H]5CC[C@]43C)[C@@H]12 | 10000 | – | – | 51.4 | – | 4.1 | 4.1 | 4.1
9 | – | – | CC(C)=CCC[C@H](C(=O)O)[C@@H]1CC[C@]2(C)C3=C(CC[C@@]12C)[C@@]1(C)CC[C@H](O)C(C)(C)[C@@H]1CC3 | 1200 | > 10 | 82.3 | 29.2 | > 10 | – | – | –
10 | – | – | CC(C)=CCC[C@H](C(=O)O)[C@@H]1CC[C@]2(C)C3=C(CC[C@@]12C)[C@@]1(C)CC[C@@H](O)C(C)(C)[C@@H]1CC3 | 1100 | – | 81.9 | 3.5 | > 10 | – | – | –
11 | – | – | CC(C)[C@@H]1CC[C@]2(C)[C@H](C(=O)C=C3[C@@H]4[C@@H](C)[C@H](C)CC[C@]4(C)CC[C@]32C)[C@@]1(C)CCC(=O)O | 1000 | > 10 | 64.8 | 21.6 | > 10 | – | – | –
12 | – | – | CC(=O)O[C@@H]1CC[C@]2(C)[C@H]3CC[C@@]4(C)[C@H]([C@H](CCC=C(C)C)C(=O)O)CC[C@]4(C)C3=CC[C@H]2C1(C)C | 400 | – | – | 20.6 | > 10 | – | – | –
13 | – | – | CC(C)[C@@H]1CC[C@]2(C)[C@H](CC=C3[C@@H]4[C@@H](C)[C@H](C)CC[C@]4(C)CC[C@]32C)[C@@]1(C)CCC(=O)O | > 10000 | – | – | 92.4 | – | – | – | –
